The target of one assay is human CYP17 (Homo sapiens, UniProt P05093). The note with it: read-out: CYP17 IC50; value for 5; cited from earlier work.
The next assay relates to LAPC-4 xenografts. The assay can be described thus: LAPC-4 prostate cancer xenograft anti-tumor efficacy. It is filed as in vivo, male SCID mice.
For assay [1], the system named is prostate, seminal vesicles, and the testes. The assay can be described thus: Urogenital tissue weights in LAPC-4 xenograft mice. It is filed as in vivo, male SCID mice. As to conditions: 31 days, 0.15 mmol/kg; 3 and 5 s.c. b.i.d., 4 and 5-acetate p.o. In a few lines:
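Male SCID mice, 4–6 weeks old, housed pathogen-free with food and water ad libitum. LAPC-4 cells were scraped into DPBS, pelleted and resuspended in Matrigel (10 mg/ml) at 2.0 × 10^7 cells/mL before inoculation. Vehicle was 0.3% HPC; test compounds were given at 0.15 mmol/kg. After 31 days of treatment, prostate, seminal vesicles and testes were excised and weighed and compared with vehicle controls.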

Another assay deals with LNCaP cells. The assay can be described thus: Cell proliferation / viability XTT assay, LNCaP. It is filed as cell-based. The note with it: Homo sapiens, read-out: Cell growth inhibition GI50 LNCaP. On the technique in general: Formazan colour is commonly taken as a measure of viable cells.
The test system of a further assay is LAPC-4 cells. The assay can be described thus: Cell proliferation / viability XTT assay, LAPC-4. It counts as cell-based. As to conditions: Homo sapiens, LAPC4, read-out: Cell growth inhibition GI50 LAPC-4. In a few lines:
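Cells moved to steroid-free medium (phenol red-free RPMI, 5% dextran-coated charcoal-treated serum, 1% penicillin/streptomycin) 3 days before plating at 1.5 × 10^4 cells/well. After 24 h attachment, they were given steroid-free medium with ethanol vehicle, androgens and/or test compound, changed every three days. Viability was read by XTT absorbance on day 7. Each result is the average of at least three wells.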

human CYP17, sequence (P05093 whole entry): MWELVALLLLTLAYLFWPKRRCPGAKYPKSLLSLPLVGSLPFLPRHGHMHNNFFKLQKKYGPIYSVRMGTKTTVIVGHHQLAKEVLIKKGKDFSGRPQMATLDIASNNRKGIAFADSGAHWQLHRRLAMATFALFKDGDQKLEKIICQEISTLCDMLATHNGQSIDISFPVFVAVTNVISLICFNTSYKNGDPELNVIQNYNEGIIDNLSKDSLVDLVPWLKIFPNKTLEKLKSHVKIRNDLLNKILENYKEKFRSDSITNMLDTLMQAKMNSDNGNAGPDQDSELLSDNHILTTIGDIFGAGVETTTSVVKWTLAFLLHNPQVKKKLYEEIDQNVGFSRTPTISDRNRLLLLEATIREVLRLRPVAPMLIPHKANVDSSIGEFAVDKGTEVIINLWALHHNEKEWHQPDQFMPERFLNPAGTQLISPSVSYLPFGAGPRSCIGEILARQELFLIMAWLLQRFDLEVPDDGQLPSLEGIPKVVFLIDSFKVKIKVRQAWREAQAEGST

On to `C[C@]12CC[C@H](O)CC1=CC[C@@H]1[C@@H]2CC[C@]2(C)C(n3cnc4ccccc43)=CC[C@@H]12` [Compound 5, 3β-Hydroxy-17-(1H-benzimidazol-1-yl)androsta-5,16-dien], for which the IC50 (in general, the point on the concentration scale where inhibition reaches its midpoint) on human CYP17 was 47 nM. Besides, the “inhibition of growth of LAPC-4 tumors (in words)” value in the assay on LAPC-4 xenografts (first study, 0.15 mmol/kg s.c. b.i.d.) is “most effective therapy in inhibiting the growth of LAPC-4 tumors”. In the assay on LAPC-4 xenografts (first study, 0.15 mmol/kg s.c. b.i.d., vs control p = 0.0001, 4 p = 0.005, 3 p = 0.053, 5-acetate p = 0.006), the “average tumor volume on day 31 (in words)” value is given as “smaller average tumor volume on day 31”. Besides, the “final tumor weights (in words)” value in the assay with LAPC-4 xenografts (first study, 31 days of treatment, vs control, 3, and castration, p < 0.05) is reported as “significantly reduced”. Besides, in the assay with LAPC-4 xenografts (preclinical studies), the “oral activity (in words)” value is “not orally active”. The “effect on LAPC-4 tumor growth (in words)” value in the assay with LAPC-4 xenografts (third study, 0.15 mmol/kg s.c. once daily) was “did not have a significant effect on tumor growth”. Further, in assay [1], the “prostate size/weight (in words)” value is “reduced the size of the prostate, although the reduction was not quite significant”; the “seminal vesicles size/weight (in words)” value is “significantly reduced the size of the seminal vesicles and testes”; the “testes size/weight (in words)” value was “significantly reduced the size of the seminal vesicles and testes”. Further, the concentration for 50% growth inhibition (GI50) (usually the concentration giving 50% growth inhibition) in the assay on LNCaP cells stood at 6 µM. In addition, the GI50 with LAPC-4 cells came to 3.2 µM.

The values are drawn from article PMC3171567 (Steroids, 2011).
